The results in this text go back to ChEMBL document CHEMBL1145895, “A new generation of N-aryl-N'-(1-alkyl-2-chloroethyl)ureas as microtubule disrupters: synthesis, antiproliferative activity, and beta-tubulin alkylation kinetics” (J Med Chem, 2003).

Molecules are shown by their SMILES. pIC50: −log10 of the molar value.

Holding throughout (format): functional, cell-based
One assay has as its system B16. The assay can be described thus: In vitro cytotoxic activity required to inhibit murine melanoma B16 cell line. The following applies: Mus musculus. Summed up: (§1)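 Alamar Blue viability assay. (1-5) × 10³ cells were seeded in RPMI 1640 with 10% bovine calf serum and preincubated 24 h. Increasing drug concentrations from DMSO stocks were added (final DMSO 0.5%) and cells incubated 72 h at 37 °C. Fluorescence read at ex 485/em 590 nm. IC50 is the dose inhibiting growth by 50%, mean of at least three independent determinations.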

For a further assay, the system named is HT-29. The assay can be described thus: In vitro cytotoxic activity required to inhibit human colon adenocarcinoma HT-29 cell line. Summed up: as §1
The next assay relates to K562. The assay can be described thus: In vitro cytotoxic activity required to inhibit human chronic myelogenous leukemia K-562 cell line. Summed up: as §1
In the next assay the test system is MCF7. Put plainly: In vitro cytotoxic activity required to inhibit human estrogen-sensitive breast adenocarcinoma MCF-7 cell line. Summed up: as §1
A further assay has as its system T-24. The assay can be described thus: In vitro cytotoxic activity required to inhibit human bladder carcinoma T24 cell line. Put shortly:
as §1

In the next assay the test system is L1210. Put plainly: In vitro cytotoxic activity required to inhibit murine lymphocytotic leukemia L1210 cell line. To be noted: Mus musculus. Put shortly: as §1
A further assay deals with CHO. Put plainly: Cytotoxic activity on wild type CHO10001 cell line expressing mutated tubulin. The following applies: Cricetulus griseus. Summed up: as §1
The test system of another assay is CHO-TAX 5-6. Put plainly: Cytotoxic activity on paclitaxel-resistant CHO-TAX 5-6 cell line expressing mutated tubulin. To be noted: Cricetulus griseus. Put shortly:
as §1

The next assay concerns CHO-VV 3-2. The assay can be described thus: Cytotoxic activity on colchicine-resistant CHO-VV 3-2 cell line expressing mutated tubulin. To be noted: Cricetulus griseus. Summed up:
as §1

As a reminder, the pIC50 is the negative decadic logarithm of the IC50, by convention in mol/L. Low readings indicate a high IC50, high ones a low IC50. Regarding `CC(C)c1ccc(NC(=O)NCCCl)cc1`, the pIC50 in the assay on B16 is 5.33; in the assay on HT-29, 5.64; in the assay with K562 it was 5.72; in the assay on MCF7 it was 5.33; in the assay with T-24, 5.44; in the assay with L1210, 5.70.
Turning to `C[C@@H](CCl)NC(=O)Nc1ccc2c(c1)Cc1ccccc1-2`, the pIC50 with B16 is 4.52; in the assay with HT-29, 4.55; in the assay with K562 it was 4.72; in the assay on MCF7, 4.54; with T-24, 4.57; with L1210 it was 4.77.
In the case of `CC[C@@H](CCl)NC(=O)Nc1ccc(I)cc1`, the pIC50 in the assay with B16 is 4.05; with HT-29, 4.10; in the assay with K562 it was 4.20; in the assay on MCF7, 4.10; in the assay with T-24 it was 4.17; in the assay with L1210, 4.05.
Consider `CCC(C)c1ccc(NC(=O)N[C@H](C)CCl)cc1` (some centres undefined), for which the pIC50 was 5.38 with B16; 5.72 with HT-29; 5.70 in the assay with K562; 5.32 in the assay on MCF7; 5.47 in the assay on T-24; 5.77 with L1210.
Turning to `C[C@@H](CCl)NC(=O)Nc1ccc2c(c1)CCC2`, the negative logarithm of the IC50 (pIC50) is < 4.00 in the assay on B16; < 4.00 in the assay with HT-29; 4.04 with K562; < 4.00 with MCF7; 4.04 with T-24; 4.39 with L1210.
In the case of `CCC(C)c1ccc(NC(=O)N[C@H](CC)CCl)cc1` (some centres undefined), the pIC50 was 4.70 in the assay on B16; 4.70 in the assay on HT-29; 4.72 in the assay on K562; 4.42 with MCF7; 4.55 in the assay on T-24; 4.96 in the assay on L1210.
Consider `CC[C@H](CCl)NC(=O)Nc1ccc(I)cc1`, for which the pIC50 was 4.31 in the assay on B16; 4.47 in the assay on HT-29; 4.51 with K562; 4.28 in the assay with MCF7; 4.34 with T-24; 4.06 in the assay on L1210.
As for `C[C@@H](CCl)NC(=O)Nc1ccc2ccccc2c1`, the pIC50 is < 4.00 with B16; 4.07 with HT-29; 4.20 with K562; < 4.00 in the assay on MCF7; 4.15 with T-24; 4.70 in the assay with L1210.
`CC(C)c1ccc(NC(=O)N[C@H](C)CCl)cc1`: the pIC50 was 5.64 in the assay on B16; 6.00 in the assay on HT-29; 6.05 in the assay on K562; 5.54 with MCF7; 5.72 in the assay on T-24; 6.05 with L1210.
On to `CC(C)c1ccc(NC(=O)N[C@@H](C)CCl)cc1`, for which the pIC50 is 4.34 with B16; 4.19 with HT-29; 4.48 with K562; < 4.00 with MCF7; 4.27 with T-24; 4.55 in the assay on L1210.
For the molecule `CC[C@@H](CCl)NC(=O)Nc1ccc(C(C)C)cc1`, the pIC50 is 4.34 in the assay with B16; 4.29 with HT-29; 4.55 in the assay with K562; 4.14 in the assay on MCF7; 4.24 in the assay with T-24; 4.62 with L1210.
For `CCC(C)c1ccc(NC(=O)NCCCl)cc1` (centres undefined), the pIC50 was 5.30 with B16; 5.74 in the assay with HT-29; 5.70 in the assay with K562; 5.28 in the assay on MCF7; 5.43 in the assay on T-24; 5.70 in the assay with L1210.
For the molecule `C[C@H](CCl)NC(=O)Nc1ccc(I)cc1`, the pIC50 was 5.68 in the assay on B16; 5.64 in the assay with CHO; 6.15 in the assay with CHO-TAX 5-6; 5.33 in the assay with CHO-VV 3-2; 5.89 with HT-29; 6.00 in the assay with K562. Moreover, the values for the pIC50 in the assay on MCF7, in the assay with T-24 and in the assay with L1210 were 5.49, 5.74 and 6.10, respectively.
For the molecule `C[C@@H](CCl)NC(=O)Nc1ccc(C(C)(C)C)cc1`, the pIC50 is 4.46 in the assay with B16; 4.25 in the assay with CHO; 4.28 in the assay on CHO-TAX 5-6; 4.28 in the assay with CHO-VV 3-2; 4.32 with HT-29; 4.33 in the assay on K562. In addition, the pIC50 was 4.08 with MCF7, 4.39 in the assay with T-24 and 4.92 in the assay on L1210.
On to `C[C@H](CCl)NC(=O)Nc1ccc2c(c1)CCC2`, for which the pIC50 with B16 is 4.96; in the assay with HT-29, 5.19; in the assay with K562 it was 5.30; with MCF7, 4.96; in the assay with T-24, 5.13; with L1210 it was 5.38.
For the molecule `CC[C@H](CCl)NC(=O)Nc1ccc(C(C)(C)C)cc1`, the pIC50 is 4.57 in the assay on B16; 4.60 with HT-29; 4.55 in the assay with K562; 4.28 in the assay on MCF7; 4.55 in the assay with T-24; 4.77 in the assay with L1210.
On to `C[C@H](CCl)NC(=O)Nc1ccc2c(c1)Cc1ccccc1-2`, for which the negative-log IC50 (pIC50) was 5.03 with B16; 5.18 in the assay on HT-29; 5.29 in the assay on K562; 5.00 in the assay on MCF7; 5.13 with T-24; 5.38 in the assay with L1210.
Take `O=C(NCCCl)Nc1ccc2ccccc2c1`: the pIC50 is 5.20 with B16; 5.59 with HT-29; 5.60 in the assay with K562; 5.14 in the assay on MCF7; 5.54 with L1210.
In the case of `C[C@H](CCl)NC(=O)Nc1ccc2ccccc2c1`, the pIC50 in the assay with B16 is 5.35; in the assay on HT-29 it was 5.64; in the assay on K562 it was 5.64; in the assay on MCF7, 5.22; with T-24 it was 5.40; in the assay on L1210, 5.77.
With `C[C@@H](CCl)NC(=O)Nc1ccc(I)cc1`, the pIC50 in the assay on B16 was 4.03; with CHO it was 4.24; in the assay on CHO-TAX 5-6, 4.27; in the assay on CHO-VV 3-2 it was 4.29; with HT-29, 4.12; in the assay with K562, 4.37. Also, the negative logarithm of the IC50 (pIC50) was 4.03 in the assay with MCF7, 4.23 with T-24 and 4.33 with L1210.
Take `C[C@H](CCl)NC(=O)Nc1ccc(C(C)(C)C)cc1`: the pIC50 with B16 is 5.07; with CHO it was 5.09; in the assay with CHO-TAX 5-6, 5.44; in the assay on CHO-VV 3-2, 4.82; in the assay on HT-29, 5.41; in the assay on K562 it was 5.42. Moreover, the values for the pIC50 in the assay with MCF7, in the assay with T-24 and in the assay on L1210 were 5.00, 5.15 and 5.47, respectively.
Regarding `CC[C@@H](CCl)NC(=O)Nc1ccc(C(C)(C)C)cc1`, the pIC50 in the assay on B16 was 4.57; in the assay on HT-29 it was 4.62; in the assay with K562, 4.59; with MCF7 it was 4.22; in the assay with T-24, 4.54; with L1210 it was 4.77.
As to `CCC(C)c1ccc(NC(=O)N[C@@H](CC)CCl)cc1` (some centres undefined), the pIC50 with B16 is 4.57; with HT-29, 4.55; with K562, 4.57; in the assay with MCF7, 4.29; in the assay on T-24, 4.42; in the assay on L1210, 4.92.
Consider `CC[C@H](CCl)NC(=O)Nc1ccc(C(C)C)cc1`, for which the pIC50 was 4.48 with B16; 4.55 in the assay on HT-29; 4.72 in the assay on K562; 4.26 with MCF7; 4.49 with T-24; 4.85 in the assay on L1210.
Take `CC(C)(C)c1ccc(NC(=O)NCCCl)cc1`: the pIC50 is 5.10 in the assay on B16; 5.12 in the assay on CHO; 5.51 with CHO-TAX 5-6; 4.89 in the assay with CHO-VV 3-2; 5.40 in the assay with HT-29; 5.44 with K562. Moreover, the negative logarithm of the IC50 (pIC50) was 4.96 in the assay on MCF7, 5.20 in the assay with T-24 and 5.48 in the assay with L1210.
Take `O=C(NCCCl)Nc1ccc(I)cc1`: the pIC50 with B16 is 4.80; with CHO it was 4.82; in the assay on CHO-TAX 5-6, 5.21; with CHO-VV 3-2, 4.64; in the assay with HT-29 it was 5.22; in the assay on K562 it was 5.21. For the same molecule, the values for the pIC50 with MCF7, in the assay on T-24 and with L1210 were 4.64, 4.92 and 5.44, respectively.
As to `CCC(C)c1ccc(NC(=O)N[C@@H](C)CCl)cc1` (some centres undefined), the negative logarithm of the IC50 (pIC50) in the assay with B16 was 4.48; with HT-29, 4.41; in the assay on K562 it was 4.47; with MCF7, 4.20; with T-24 it was 4.46; in the assay with L1210, 4.74.
